Laboratory results: ChEMBL document CHEMBL4513216, “Probing the Open Global Health Chemical Diversity Library for Multistage-Active Starting Points for Next-Generation Antimalarials” (ACS Infect Dis, 2020)

Assay: Toxicity liver stage against HepG2, at 10uM
Assay type: cell-based
Parameters: test concentration 10 uM, cell line HepG2-A16-CD81EGFP
Details: human, HepG2-A16-CD81EGFP cells; read-out: INHIBITION
Outline: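 Uninfected HepG2-A16-CD81EGFP cells, 3 × 10^3 per well, 1536-well, plated on prespotted compound at 10 μM final, parasite-free screening media added to match infected plates; puromycin 10 μM positive, DMSO 0.5% negative; run in parallel with 48 h PbLuc assay at 37 °C, 5% CO2; viability by CellTiter-Glo luminescence, normalized to controls.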

SMILES | cytotoxicity at 10 µM [%]
Cc1ccncc1NC(=O)C1CSc2ncc(C)c(=O)n2C1 (stereo not given) | -6.53
CCNC(=O)N1CCC2(CC1)CCn1c(C3CC3)cnc12 | 1.89
Cn1cccc1C(=O)N1CC[C@H]2[C@@H]1CCC(=O)N2c1ccccc1 | -6.53
CCOC(=O)Cn1ccc(NC(=O)Cc2ccccc2F)n1 | 3.33
Cc1nc(NCc2nonc2C)cc(C(C)Cn2nc(C)c(C)c2C)n1 (stereo not given) | 7.03
CCn1cc(CN2CCN(CC(O)c3cc(C)ccc3C)CC2)c(C)n1 (stereo not given) | 3.41
Cc1nccc(C2CN(Cc3cc[nH]n3)CCO2)n1 (stereo not given) | -6.92
Cc1ccccc1-n1nccc1NC(=O)CCOC(C)C | 0
NC(=O)CCN(CC(=O)NCc1ccccn1)c1ccc(F)cc1 | 7.98
Cc1cnc(C(=O)N2CCOCC2c2ccccc2)cn1 (stereo not given) | -8.31
Cc1noc(Cl)c1CC(=O)NCC(C)(O)c1ccc(F)cc1F (stereo not given) | -0.837
Cc1nn(CCC#N)c(C)c1CCC(=O)N(C(C)C)C1CC1 | -2.72
COCCCn1ccc(NC(=O)NCCCn2ccnc2)n1 | -3.04
Cc1ccc(CNC(=O)c2c[nH]nc2NC(=O)COCC2CC2)cc1 | 3.58
CS(=O)(=O)c1nnc(NC(=O)CCc2cc(F)ccc2F)[nH]1 | -16.6
CCC(C)(N)c1nc(=O)c(C)c(C)[nH]1 (stereo not given) | -1.82
NS(=O)(=O)CC1CCCN(C(=O)CCCC2CCCC2)C1 (stereo not given) | 15.8
CSCCC(NC(=O)c1ccc2ccccc2n1)C(=O)NC1CC1 (stereo not given) | -7.03
Cc1ccc(CNCC2CCCn3ccnc32)s1 (stereo not given) | -15.1
O=C(c1ccnnc1)N1C[C@H]2CCC[C@@]2(COCC2CCOCC2)C1 | -3.04
CC(=O)c1ccc(N2CCCC(CO)(CCc3ccccc3)C2)nc1 (stereo not given) | 1.2
Cc1cc(NCCc2nc(C)c[nH]2)nc(-c2ccccc2O)n1 | 1.5
Cc1nccc(N[C@H]2CN(C(=O)CN3CCOCC3)C[C@@H]2C(C)C)n1 | -7.92

SMILES | cytotoxicity at 10 µM [%]
O=C(CCCn1cncn1)N1CCCC1c1nc(-c2ccccc2)no1 (stereo not given) | 0.997
COc1cccn(CC(=O)N(C)CCSC)c1=O | 5.03
O=C(CCN1CCCO1)N1CC[C@@H](CNC(=O)N2CCCC2)[C@H](O)C1 | 0.275
Cc1ccc(Cl)c(NC(=O)c2cccc(CN3CC[C@H](O)C3)c2)c1 | -11.9
OCC(O)CN(CCN1CCOCC1)Cc1ccco1 (stereo not given) | -4.7
Cc1ccc2nccc(C(=O)N3CCOC(CCN(C)C)C3)c2c1 (stereo not given) | 10.8
CNc1ccnc(N2CCCC(C(=O)c3ccccn3)C2)n1 (stereo not given) | -12.1
CCCS(=O)(=O)N1CCC2(CC1)CC(=O)N(CCCc1ccccc1)C2 | 8.35
O=C1NCC(c2ccc(F)cc2)Cc2[nH]c(CCN3CCCC3)nc21 (stereo not given) | -0.65
COc1ccc(F)cc1C(=O)C1CCCN(Cc2ccc(C)s2)C1 (stereo not given) | -1.84
CCN1CC(C(=O)NCCn2cccc2)CC1=O (stereo not given) | -4.72
CN(Cc1nccn1C)C1CCCN(CCCc2ccccc2)C1 (stereo not given) | 1.17
c1ccc(C(CC2CN(Cc3ncc[nH]3)CCO2)c2ccccc2)cc1 (stereo not given) | -0.73
c1ccc2c(c1)CC(n1ccnc1-c1cc3n(n1)CCNC3)CO2 (stereo not given) | 4.58
CCc1[nH]c2ccc(CNC(=O)Cc3c(C)nc(N)nc3C)cc2c1C | 2.02
CCCc1c(C(=O)NC2CCCC2)nnn1-c1ccc(OC)cc1 | 5.65
Cc1ccc(-c2noc(CN3CCOC(Cn4cncn4)C3)n2)cc1 (stereo not given) | -4.15
CC(C)Cc1cc(C(=O)N2CCCC(n3cncn3)C2)[nH]n1 (stereo not given) | -3.9
c1cnc(N2CCO[C@H]3[C@H](OCCN4CCCC4)CC[C@@H]32)nc1 | -11.8
COCCN1CCC2(CC1)CC(Nc1ccc(C)nn1)CO2 (stereo not given) | -0.818
Fc1cnc(N2CCCC3(CCN(Cc4ccsc4)C3)C2)nc1 (stereo not given) | -2.83
O=C(CN1C[C@@H]2CC[C@H]1CN(Cc1ccccn1)C2)Nc1ccccc1 | -5.92
